# Measurements taken from ChEMBL document CHEMBL1250539, “OGA inhibition by GlcNAc-selenazoline” (Bioorg Med Chem, 2010).
# Activity calls are given as the source filed them. The calls are words filed in the database; no cut-off is given here.
# Assays:
# HeLa = experiment: Induction of hyper-O-GlcNAc-ylation in human HeLa cells assessed as increase of O-GlcNAc level at 40 uM after 48 hrs Western blotting; assay type: functional, cell-based
# How it was run: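 HeLa cells seeded at 1.0 × 10^5 per well in DMEM + 10% FBS, ±40 μM inhibitor, 37 °C, 2 days. Washed in PBS, pelleted and lysed with M-PER reagent. Equal protein (20 μg) separated on 10% gel. Western blot with RL2 anti-O-GlcNAc (1:1000) and IR-dye anti-mouse secondary; infrared imaging.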
# [1] = Competitive inhibition of Streptomyces plicatus hexosaminidase
# [2] = target: T1, Beta-hexosaminidase subunit beta (Homo sapiens) (UniProt P07686); experiment: Inhibition of human placental lysosomal hexosaminidase B at 5 uM
# T1 sequence (whole entry): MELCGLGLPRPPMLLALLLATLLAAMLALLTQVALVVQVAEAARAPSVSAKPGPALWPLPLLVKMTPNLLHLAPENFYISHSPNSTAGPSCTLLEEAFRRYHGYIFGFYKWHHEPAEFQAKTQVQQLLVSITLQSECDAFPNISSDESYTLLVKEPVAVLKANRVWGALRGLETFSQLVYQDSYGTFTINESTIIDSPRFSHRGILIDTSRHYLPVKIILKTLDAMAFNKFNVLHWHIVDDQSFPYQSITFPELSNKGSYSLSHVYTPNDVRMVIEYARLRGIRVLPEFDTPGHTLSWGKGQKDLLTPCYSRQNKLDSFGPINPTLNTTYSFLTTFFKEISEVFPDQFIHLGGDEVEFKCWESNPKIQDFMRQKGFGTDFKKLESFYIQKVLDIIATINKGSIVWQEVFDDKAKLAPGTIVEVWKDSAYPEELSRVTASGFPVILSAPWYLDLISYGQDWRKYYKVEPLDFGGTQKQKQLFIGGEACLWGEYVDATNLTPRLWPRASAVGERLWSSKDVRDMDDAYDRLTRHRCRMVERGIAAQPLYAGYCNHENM
# Protein O-GlcNAcase = target: T2, Protein O-GlcNAcase (Homo sapiens, UniProt O60502); experiment: Inhibition of human O-GlcNAcase after 5 mins by Lineweaver-Burke plot analysis
# T2 sequence (O60502 whole entry): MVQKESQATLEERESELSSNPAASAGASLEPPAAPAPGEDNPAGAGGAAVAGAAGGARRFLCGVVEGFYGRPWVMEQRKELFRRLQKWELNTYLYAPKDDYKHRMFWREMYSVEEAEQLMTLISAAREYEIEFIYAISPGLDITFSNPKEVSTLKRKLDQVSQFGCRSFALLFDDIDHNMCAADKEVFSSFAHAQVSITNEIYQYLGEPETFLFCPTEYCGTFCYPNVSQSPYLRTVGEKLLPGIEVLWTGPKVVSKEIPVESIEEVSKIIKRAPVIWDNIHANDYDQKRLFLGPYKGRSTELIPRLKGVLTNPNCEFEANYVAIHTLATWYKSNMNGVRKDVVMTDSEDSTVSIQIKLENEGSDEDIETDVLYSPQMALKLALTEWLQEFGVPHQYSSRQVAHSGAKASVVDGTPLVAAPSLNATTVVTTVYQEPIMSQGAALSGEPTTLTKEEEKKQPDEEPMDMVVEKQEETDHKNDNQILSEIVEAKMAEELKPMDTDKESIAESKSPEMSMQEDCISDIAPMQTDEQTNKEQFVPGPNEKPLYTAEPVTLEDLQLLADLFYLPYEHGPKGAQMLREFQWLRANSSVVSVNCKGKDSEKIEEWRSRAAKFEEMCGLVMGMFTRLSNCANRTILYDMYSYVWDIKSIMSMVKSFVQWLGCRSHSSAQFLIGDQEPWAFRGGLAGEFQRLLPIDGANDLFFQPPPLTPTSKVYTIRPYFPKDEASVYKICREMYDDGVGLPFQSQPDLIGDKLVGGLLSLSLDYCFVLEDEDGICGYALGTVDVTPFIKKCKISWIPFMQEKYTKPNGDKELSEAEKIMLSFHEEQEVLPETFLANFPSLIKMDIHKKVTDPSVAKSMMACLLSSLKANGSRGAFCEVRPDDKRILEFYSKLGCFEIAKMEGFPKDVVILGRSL
# [3] = target: RAC-alpha serine/threonine-protein kinase (Mus musculus) (UniProt P31750); experiment: Activation of AKT
# [4] = target: T3, Beta-hexosaminidase subunit alpha (Homo sapiens) (UniProt P06865); experiment: Inhibition of human placental lysosomal hexosaminidase A at 5 uM
# T3 sequence (whole entry): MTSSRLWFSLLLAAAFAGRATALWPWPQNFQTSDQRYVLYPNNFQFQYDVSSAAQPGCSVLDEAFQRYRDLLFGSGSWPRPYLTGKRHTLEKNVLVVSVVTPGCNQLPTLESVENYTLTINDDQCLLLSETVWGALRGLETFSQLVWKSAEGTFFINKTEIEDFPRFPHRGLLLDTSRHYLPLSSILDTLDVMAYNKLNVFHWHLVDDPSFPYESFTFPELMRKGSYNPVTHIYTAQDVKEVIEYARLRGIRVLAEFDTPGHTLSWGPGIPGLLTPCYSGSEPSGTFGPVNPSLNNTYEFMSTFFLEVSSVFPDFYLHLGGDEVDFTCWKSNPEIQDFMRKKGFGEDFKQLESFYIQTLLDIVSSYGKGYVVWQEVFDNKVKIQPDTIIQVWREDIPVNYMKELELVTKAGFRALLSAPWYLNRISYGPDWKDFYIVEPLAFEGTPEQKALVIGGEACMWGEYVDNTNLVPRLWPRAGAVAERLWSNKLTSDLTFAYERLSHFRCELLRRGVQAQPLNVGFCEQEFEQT
# How it was run: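 Human placental Hex A was incubated with 50 μM fluorescein di(GlcNAc) substrate ± 5 μM inhibitor in 100 mM citrate/phosphate pH 6.5 without GalNAc at 37 °C for 30 min. The reaction was stopped with 0.5 M Na2CO3 and read by fluorescence (ex 485 / em 535 nm). Percent inhibition was taken against activity without inhibitor.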
# 3T3-L1 = experiment: Effect on GLUT4 level in mouse differentiated 3T3L1 cells; assay type: functional, cell-based
# How it was run: (§1)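 Differentiated 3T3-L1 adipocytes (day 8) were held 16 h in serum-free DMEM with 4 mM glucose, with or without 40 μM inhibitor. They were re-fed and stimulated with 30 nM insulin for 20 min. Surface GLUT4 was photolabeled with 250 μM Bio-ATB-BMPA at 300 nm. Lysate (600 μg) underwent streptavidin pull-down and anti-GLUT4 immunoblotting, and surface GLUT4 was compared with untreated cells.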
# HT-29 = experiment: Induction of hyper-O-GlcNAc-ylation in human HT-29 cells assessed as increase of O-GlcNAc level at 40 uM after 48 hrs Western blotting; assay type: functional, cell-based
# How it was run: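 HT-29 cells seeded at 1.0 × 10^5 per well in McCoy's 5a + 10% FBS, with or without 40 μM inhibitor, 37 °C for 2 days. Lysed in Tris pH 8.0/DTT/Triton X-100 with protease inhibitors and sonicated. 20 μg protein per lane run on 10% SDS gel and blotted. Probed with anti-O-GlcNAc RL2 (1:1000) and IR-dye anti-mouse secondary; infrared imaging.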
# [5] = target: T4, Solute carrier family 2, facilitated glucose transporter member 4 (Mus musculus) (UniProt P14142); experiment: Inhibition of insulin-induced GLUT4 translocation into plasma membrane of mouse differentiated 3T3L1 cells at 40 uM after 16 hrs by Western blotting relative to control; conditions: 3T3-L1; how it was run: as §1
# T4 sequence (whole entry): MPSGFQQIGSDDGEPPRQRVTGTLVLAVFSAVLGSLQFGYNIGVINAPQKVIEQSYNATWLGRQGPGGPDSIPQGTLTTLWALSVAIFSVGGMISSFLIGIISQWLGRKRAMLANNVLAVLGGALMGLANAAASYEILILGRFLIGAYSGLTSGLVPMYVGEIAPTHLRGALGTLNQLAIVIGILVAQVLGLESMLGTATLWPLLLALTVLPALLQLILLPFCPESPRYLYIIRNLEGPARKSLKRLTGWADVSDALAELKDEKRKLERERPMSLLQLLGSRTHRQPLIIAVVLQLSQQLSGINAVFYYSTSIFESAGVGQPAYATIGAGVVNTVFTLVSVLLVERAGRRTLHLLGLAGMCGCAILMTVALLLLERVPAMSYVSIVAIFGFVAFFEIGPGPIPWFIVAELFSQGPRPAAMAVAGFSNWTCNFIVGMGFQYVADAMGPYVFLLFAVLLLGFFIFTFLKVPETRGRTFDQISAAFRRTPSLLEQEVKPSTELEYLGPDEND
# [6] = target: 3-phosphoinositide-dependent protein kinase 1 (Mus musculus) (UniProt Q9Z2A0); experiment: Activation of PDK1
# 3-phosphoinositide-dependent protein kinase 1 (Mus musculus), sequence (Q9Z2A0 whole entry, looked up): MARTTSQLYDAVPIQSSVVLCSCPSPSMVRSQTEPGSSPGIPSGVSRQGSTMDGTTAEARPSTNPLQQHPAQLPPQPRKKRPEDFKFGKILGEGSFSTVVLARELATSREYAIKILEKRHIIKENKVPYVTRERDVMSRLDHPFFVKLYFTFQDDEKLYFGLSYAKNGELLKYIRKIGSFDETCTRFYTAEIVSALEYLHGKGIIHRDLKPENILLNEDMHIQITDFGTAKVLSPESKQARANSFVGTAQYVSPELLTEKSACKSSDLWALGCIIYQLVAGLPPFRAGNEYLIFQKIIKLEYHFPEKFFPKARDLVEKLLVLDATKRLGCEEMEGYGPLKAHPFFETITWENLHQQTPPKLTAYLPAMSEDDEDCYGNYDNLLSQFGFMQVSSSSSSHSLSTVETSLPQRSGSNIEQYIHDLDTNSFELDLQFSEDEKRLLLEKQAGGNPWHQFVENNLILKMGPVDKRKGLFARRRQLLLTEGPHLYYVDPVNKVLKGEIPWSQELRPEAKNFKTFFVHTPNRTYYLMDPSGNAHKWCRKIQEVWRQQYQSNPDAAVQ
# RAC-alpha serine/threonine-protein kinase (Mus musculus), sequence (P31750 whole entry, looked up): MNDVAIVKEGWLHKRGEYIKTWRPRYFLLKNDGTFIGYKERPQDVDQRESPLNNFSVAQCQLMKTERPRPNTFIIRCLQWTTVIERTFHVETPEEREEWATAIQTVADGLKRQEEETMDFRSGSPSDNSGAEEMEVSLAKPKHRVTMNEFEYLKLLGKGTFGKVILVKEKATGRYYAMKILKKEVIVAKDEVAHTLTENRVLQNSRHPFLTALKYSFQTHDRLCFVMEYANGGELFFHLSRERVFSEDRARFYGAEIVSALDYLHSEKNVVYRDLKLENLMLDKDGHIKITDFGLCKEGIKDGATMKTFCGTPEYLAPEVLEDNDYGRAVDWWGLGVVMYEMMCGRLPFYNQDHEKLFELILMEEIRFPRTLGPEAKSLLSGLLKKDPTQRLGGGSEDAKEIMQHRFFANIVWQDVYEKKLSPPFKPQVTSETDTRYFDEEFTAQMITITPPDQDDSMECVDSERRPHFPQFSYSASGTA
SMILES,Activity (HeLa),Ki [1] [µM],inhibition [2],Ki (Protein O-GlcNAcase) [µM],Activity [3],inhibition [4],Activity (3T3-L1),Activity (HT-29),inhibition [5] [%],Activity [6]
CC1=N[C@@H]2[C@@H](O)[C@H](O)[C@@H](CO)O[C@@H]2[Se]1,Active,170,Active,0.7,Active,Active,inactive,Active,16.3,Active
CC1=N[C@@H]2[C@@H](O)[C@H](O)[C@@H](CO)O[C@@H]2S1,Active,20,Active,–,Active,Active,inactive,Active,43,Active
